For 45 compounds, IC50 and Activity results are on record in ChEMBL document CHEMBL1144185, “Synthesis and SAR study of N-(4-hydroxy-3-(2-hydroxynaphthalene-1-yl)phenyl)-arylsulfonamides: heat shock protein 90 (Hsp90) inhibitors with submicromolar activity in an in vitro assay” (Bioorg Med Chem Lett, 2008).

Calls of active or inactive are those of the source. The rule behind the calls is not given here.

As usually defined, the IC50 is the concentration needed to halve the response being measured.

In the first assay the target is T1, Heat shock protein HSP90 (Homo sapiens, UniProt P07900+P08238). As to the kind of experiment: Inhibition of Hsp90 in human SKBR3 cells assessed as interaction with Cy3b-conjugated geldanamycin by FP assay. Conditions: sk-br-3. Type of assay: cell-based.
Regarding `COc1ccc(S(=O)(=O)Nc2ccc(N)c(-c3c(O)ccc4ccccc34)c2)c(OC)c1`, the IC50 turned out to be 25 µM.
On the same count and under the same terms, next, `Nc1ccc(NS(=O)(=O)c2cc(Cl)ccc2Cl)cc1-c1c(O)ccc2ccccc12`: 9.4 µM; `Nc1ccc(NS(=O)(=O)c2ccc(O)cc2O)cc1-c1c(O)ccc2ccccc12`: 9.5 µM.
The same measure, in the same setting: under `Cc1ccc(S(=O)(=O)Nc2ccc(F)c(-c3c(O)ccc4c3OCO4)c2)cc1` stands 28 µM; under `COc1ccc(O)c(O)c1-c1cc(NS(=O)(=O)c2cc(Cl)ccc2Cl)ccc1N`, 0.55 µM.
Regarding `Cc1ccc(S(=O)(=O)Nc2cccc(-c3c(O)ccc4c3OCO4)c2)cc1`, the IC50 worked out at 31.3 µM.
In the case of `N#Cc1cc(S(=O)(=O)Nc2ccc(F)c(-c3c(O)ccc4c3OCO4)c2)ccc1F`, the IC50 turned out to be 27 µM.
The same measure, in the same setting: under `COc1ccc(S(=O)(=O)Nc2ccc(O)c(-c3c(O)ccc4ccccc34)c2)c(OC)c1` stands 2.5 µM; under `O=S(=O)(Nc1cccc(-c2c(O)ccc3c2OCO3)c1)c1cc(Cl)ccc1Cl`, 14.5 µM.
`O=S(=O)(Nc1cccc(-c2c(O)ccc3c2OCO3)c1)c1ccc(F)cc1`: the IC50 was determined as 19.6 µM.
With `O=S(=O)(Nc1ccc(O)c(-c2c(O)ccc3c2OCO3)c1)c1cc(Cl)ccc1Cl`, the IC50 is 1.7 µM.
The same measure, in the same setting: under `O=S(=O)(Nc1ccc(O)c(-c2c(O)ccc3ccccc23)c1)c1ccccc1` stands 4.5 µM.
The same measure, in the same setting: under `O=S(=O)(Nc1ccc(O)c(-c2ccccc2O)c1)c1cc(Cl)ccc1Cl` stands 19.4 µM.
The same measure, in the same setting: next, `N#Cc1ccccc1S(=O)(=O)Nc1ccc(O)c(-c2c(O)ccc3ccccc23)c1`: 4.5 µM; `COc1cc(O)ccc1S(=O)(=O)Nc1ccc(O)c(-c2c(O)ccc3ccccc23)c1`: 1.3 µM; `O=[N+]([O-])c1cc(S(=O)(=O)Nc2ccc(F)c(-c3c(O)ccc4c3OCO4)c2)ccc1Cl`: 26 µM.
Turning to `O=S(=O)(Nc1ccc(O)c(-c2c(O)ccc3ccccc23)c1)c1ccc(O)cc1O`, the IC50 came out at 1.8 µM.

For another assay, the target named is T1, Heat shock protein HSP90. The assay is described as follows: Inhibition of Hsp90 in human SKBR3 cells assessed as interaction with Cy3b-conjugated geldanamycin upto 50 uM by FP assay. Type of assay: cell-based. The following applies: SK-BR-3. Summed up:
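Fluorescence polarization binding assay measuring displacement of fluorescently labeled geldanamycin from the Hsp90 ATP-binding site. Compounds were tested up to a maximum of 50 µM.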
Consider `O=[N+]([O-])c1cccc(S(=O)(=O)Nc2ccc(F)c(-c3c(O)ccc4c3OCO4)c2)c1`, for which the result was inactive.
Same read-out and setting: under `COc1ccc2c(c1-c1cc(NS(=O)(=O)c3ccccc3[N+](=O)[O-])ccc1N)OCO2` stands “inactive”; under `O=[N+]([O-])c1ccccc1S(=O)(=O)Nc1ccc(F)c(-c2c(O)ccc3c2OCO3)c1`, “inactive”.
Still for that read-out and setting: next, `Nc1ccc(NS(=O)(=O)c2cc(Cl)ccc2Cl)cc1-c1ccccc1O`: “inactive”.
Turning to `O=C(O)c1ccc(S(=O)(=O)Nc2ccccc2-c2c(O)ccc3c2OCO3)cc1`, the outcome was inactive.
Still for that read-out and setting: next, `N#Cc1cc(S(=O)(=O)Nc2cccc(-c3c(O)ccc4c3OCO4)c2)ccc1F`: “inactive”; `O=[N+]([O-])c1cccc(S(=O)(=O)Nc2ccc(O)c(-c3ccccc3O)c2)c1`: “inactive”.
The same measure, in the same setting: next, `O=S(=O)(Nc1ccccc1-c1c(O)ccc2c1OCO2)c1cc(Cl)ccc1Cl`: “inactive”; `COc1ccc(S(=O)(=O)Nc2ccc(N)c(-c3c(OC)ccc4c3OCO4)c2)cc1OC`: “inactive”.
On the same count and under the same terms, under `Cc1ccc(S(=O)(=O)Nc2ccc(O)c(-c3ccccc3O)c2)cc1` stands “inactive”; under `COc1ccc2c(c1-c1cc(NS(=O)(=O)c3ccc(C)cc3)ccc1N)OCO2`, “inactive”; under `COc1ccc2c(c1-c1cc(NS(=O)(=O)c3cccc(N)c3)ccc1N)OCO2`, “inactive”.
With `COc1ccc(S(=O)(=O)Nc2ccc(N)c(-c3ccccc3O)c2)cc1OC`, the result was inactive.
On the same count and under the same terms, under `Cc1ccc(S(=O)(=O)Nc2ccc(N)c(-c3ccccc3O)c2)cc1` stands “inactive”; under `Nc1ccc(NS(=O)(=O)c2ccccc2)cc1-c1c(O)ccc2ccccc12`, “inactive”; under `O=S(=O)(Nc1ccc(F)c(-c2c(O)ccc3c2OCO3)c1)c1ccc(F)cc1`, “inactive”.
The same measure, in the same setting: next, `COc1ccc(S(=O)(=O)Nc2ccc(O)c(-c3ccccc3O)c2)cc1OC`: “inactive”; `Nc1cccc(S(=O)(=O)Nc2ccc(F)c(-c3c(O)ccc4c3OCO4)c2)c1`: “inactive”; `O=[N+]([O-])c1ccccc1S(=O)(=O)Nc1ccc(O)c(-c2ccccc2O)c1`: “inactive”.
On the same count and under the same terms, under `COc1ccc2c(c1-c1cc(NS(=O)(=O)c3cccc([N+](=O)[O-])c3)ccc1N)OCO2` stands “inactive”; under `COc1ccc2c(c1-c1cc(NS(=O)(=O)c3cc(Cl)ccc3Cl)ccc1N)OCO2`, “inactive”; under `O=C(O)c1cccc(S(=O)(=O)Nc2ccc(F)c(-c3c(O)ccc4c3OCO4)c2)c1`, “inactive”.
For `Nc1ccccc1S(=O)(=O)Nc1ccc(F)c(-c2c(O)ccc3c2OCO3)c1`, the result was inactive.
With `Nc1ccccc1S(=O)(=O)Nc1ccc(O)c(-c2ccccc2O)c1`, the result was inactive.
Still for that read-out and setting: next, `N#Cc1cc(S(=O)(=O)Nc2ccccc2-c2c(O)ccc3c2OCO3)ccc1F`: “inactive”; `Nc1cccc(S(=O)(=O)Nc2ccc(O)c(-c3ccccc3O)c2)c1`: “inactive”.
Still for that read-out and setting: under `COc1ccc2c(c1-c1cc(NS(=O)(=O)c3ccccc3N)ccc1N)OCO2` stands “inactive”.

The test system of another assay is SK-BR-3. The assay is described as follows: cells. The following applies: Homo sapiens, SK-BR-3, 72 h.
In turn, `COc1ccc(O)c(O)c1-c1cc(NS(=O)(=O)c2cc(Cl)ccc2Cl)ccc1N` had an IC50 of 6 µM.
On the same count and under the same terms, next, `O=S(=O)(Nc1ccc(O)c(-c2c(O)ccc3c2OCO3)c1)c1cc(Cl)ccc1Cl`: 4.4 µM; `O=S(=O)(Nc1ccc(O)c(-c2c(O)ccc3ccccc23)c1)c1cc(Cl)ccc1Cl`: 6 µM.
`O=S(=O)(Nc1ccc(O)c(-c2c(O)ccc3ccccc23)c1)c1ccc(O)cc1O`: the IC50 is more than 50 µM.

The target of a further assay is T1, Heat shock protein HSP90. As to the kind of experiment: Inhibition of Hsp90 in human SKBR3 cells assessed as Her2 degradation after 24 hrs by Western blot. The following applies: sk-br-3. Type of assay: cell-based. (In general: Immunoblotting shows a protein as a band on a membrane.)
`COc1ccc(O)c(O)c1-c1cc(NS(=O)(=O)c2cc(Cl)ccc2Cl)ccc1N`: the IC50 was 20 µM.
